In ChEMBL document CHEMBL1139474, “Cellular apoptosis and cytotoxicity of phenolic compounds: a quantitative structure-activity relationship study” (J Med Chem, 2005):
Each block holds one compound with its values, some of them ahead of it.

Columns and labels:
L1210 [1] = experiment: Activity against caspase-mediated apoptosis in mouse L1210 cells at 0.1 mM; format: functional
L1210 [2] = experiment: Cytotoxicity against mouse L1210 cells; conditions: for log(1/ID50): mouse, l1210
MCF7 = experiment: Cytotoxicity against human MCF7 cells
CCRF-CEM = experiment: Cytotoxicity against human CCRF-CEM cells
[3] = Cytotoxicity against human CEM/VLB cells
L1210 [4] = experiment: Activity against caspase-mediated apoptosis in mouse L1210 cells; format: functional
HL-60 [5] = experiment: Cytotoxicity against human HL60 cells; format: cell-based
In short: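 HL-60 cells grown at 37 °C in RPMI with L-glutamine and 10% FBS, then seeded at (2–5) × 10⁴ cells/mL, in duplicate, at eight or more concentrations. Compounds were diluted in unsupplemented RPMI and added 1:10. After 48 h of continuous exposure, CyQUANT GR nucleic-acid dye fluorescence was read (ex 485/em 530 nm). IC50 is the concentration giving 50% lower fluorescence than controls, taken from the dose-response curve.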

L1210 [6] = experiment: Induction of apoptosis in mouse L1210 cells at 151 uM; format: functional
In short: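 L1210 cells at 4 × 10⁴ cells/mL were incubated with or without the phenol for 12 h at 37 °C. Caspase activity was then measured in a homogeneous fluorimetric assay: DEVD-rhodamine 110 substrate in incubation buffer was added for 2 h at 37 °C, and fluorescence was read at 521 nm with excitation at 490 nm.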

HL-60 [7] = experiment: Induction of DNA fragmentation in human HL60 cells after 16 hrs; format: functional, cell-based; conditions: HL-60, 16 h

Structure (SMILES): CCOc1ccc(O)cc1 [1-hydroxy-4-ethoxybenzene]
Activity (L1210 [1]): <15% | log(1/ID50) (L1210 [2]): 4.64 | log(1/ID50) (MCF7): 3.7

Structure (SMILES): Oc1ccccc1 [PHENOL]
log(1/ID50) (CCRF-CEM): 3.27 | log(1/ID50) [3]: 2.65 | Activity (L1210 [1]): <15% | log(1/ID50) (L1210 [4]): -0.2 | log(1/ID50) (L1210 [2]): 3.27 | log(1/ID50) (HL-60 [5]): 3.05 | log(1/ID50) (MCF7): 2.56

Structure (SMILES): Cl.Nc1ccc(O)cc1 [4-AMINOPHENOL HYDROCHLORIDE]
log(1/ID50) (CCRF-CEM): 4.61 | log(1/ID50) [3]: 1.94 | Activity (L1210 [1]): <15% | log(1/ID50) (L1210 [2]): 5.09 | log(1/ID50) (HL-60 [5]): 4.5

Structure (SMILES): Cc1ccc(O)cc1 [p-CRESOL]
log(1/ID50) (CCRF-CEM): 3.82 | log(1/ID50) [3]: 4.05 | Activity (L1210 [1]): <15% | log(1/ID50) (L1210 [2]): 3.85 | log(1/ID50) (HL-60 [5]): 3.35

Structure (SMILES): Oc1ccc(Oc2ccccc2)cc1
Activity (L1210 [1]): <15% | log(1/ID50) (L1210 [4]): 0.19 | log(1/ID50) (L1210 [2]): 4.97 | log(1/ID50) (MCF7): 3.99

Structure (SMILES): COc1ccc(O)c(C(C)(C)C)c1.COc1ccc(O)cc1C(C)(C)C [BUTYLATED HYDROXYANISOLE]
Activity (L1210 [6]): 15% | IC50 (HL-60 [7]): 1.38 mM | log(1/ID50) (L1210 [4]): 2.71 | log(1/ID50) (L1210 [2]): 3.82

IC50 (HL-60 [7]): 3.18 mM
Structure (SMILES): Cc1cc(C(C)(C)C)c(O)c(C(C)(C)C)c1 [BUTYLATED HYDROXYTOLUENE]
log(1/ID50) (L1210 [4]): 2.09 | IC50 (L1210 [2]; Mus musculus, L1210): 0.0912 mM | log(1/ID50) (L1210 [2]): 4.04

Structure (SMILES): CCCOc1ccc(O)cc1 [1-hydroxy-4-propoxybenzene]
Activity (L1210 [1]): <15% | log(1/ID50) (L1210 [4]): 0.09 | log(1/ID50) (L1210 [2]): 4.85 | log(1/ID50) (HL-60 [5]): 3.7

Structure (SMILES): COc1ccc(O)cc1 [MEQUINOL]
log(1/ID50) (CCRF-CEM): 4.41 | log(1/ID50) [3]: 4.36 | Activity (L1210 [1]): <15% | log(1/ID50) (L1210 [4]): 0.02 | log(1/ID50) (HL-60 [5]): 3.6

Structure (SMILES): CCc1ccc(O)cc1
log(1/ID50) (CCRF-CEM): 3.79 | log(1/ID50) [3]: 3.84 | Activity (L1210 [1]): <15% | log(1/ID50) (L1210 [2]): 3.86 | log(1/ID50) (MCF7): 2.91
